Measurements taken from PubChem BioAssay.
Calls of active or inactive are those of the source.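 Rule for the calls, unless noted: active = viability loss from added drug above about 55%, and viability with drug at most 40%, in both replicates (limit read from the data, passing the limit was not always enough); inconclusive = both conditions met in only one replicate; inactive = neither replicate meets both conditions.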

Columns and labels:
[1] = Her2 expression decrease, cell viability multiplex – SKBR3 breast tumor cells, AlphaScreen, ATP viability, primary screen (AID 461;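 active = Her2 level under about 52% in both replicate screens, with viability over 70% of control, limit read from the data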;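 for Her2 level: lower value means less Her2 protein in the cells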;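 for viability: percent of carrier control wells set as 100% viability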); conditions: SKBR3 Her2 protein level, 18-24 h, measured here: SKBR3 viability, ATP luminescence, at 10 µM
[2] = target: Receptor tyrosine-protein kinase erbB-2 (Homo sapiens) (UniProt P04626); experiment: as above; conditions: 18-24 h, at 10 µM, stronger effect = lower value
Chain of Receptor tyrosine-protein kinase erbB-2 (Homo sapiens) (P04626 whole entry, looked up): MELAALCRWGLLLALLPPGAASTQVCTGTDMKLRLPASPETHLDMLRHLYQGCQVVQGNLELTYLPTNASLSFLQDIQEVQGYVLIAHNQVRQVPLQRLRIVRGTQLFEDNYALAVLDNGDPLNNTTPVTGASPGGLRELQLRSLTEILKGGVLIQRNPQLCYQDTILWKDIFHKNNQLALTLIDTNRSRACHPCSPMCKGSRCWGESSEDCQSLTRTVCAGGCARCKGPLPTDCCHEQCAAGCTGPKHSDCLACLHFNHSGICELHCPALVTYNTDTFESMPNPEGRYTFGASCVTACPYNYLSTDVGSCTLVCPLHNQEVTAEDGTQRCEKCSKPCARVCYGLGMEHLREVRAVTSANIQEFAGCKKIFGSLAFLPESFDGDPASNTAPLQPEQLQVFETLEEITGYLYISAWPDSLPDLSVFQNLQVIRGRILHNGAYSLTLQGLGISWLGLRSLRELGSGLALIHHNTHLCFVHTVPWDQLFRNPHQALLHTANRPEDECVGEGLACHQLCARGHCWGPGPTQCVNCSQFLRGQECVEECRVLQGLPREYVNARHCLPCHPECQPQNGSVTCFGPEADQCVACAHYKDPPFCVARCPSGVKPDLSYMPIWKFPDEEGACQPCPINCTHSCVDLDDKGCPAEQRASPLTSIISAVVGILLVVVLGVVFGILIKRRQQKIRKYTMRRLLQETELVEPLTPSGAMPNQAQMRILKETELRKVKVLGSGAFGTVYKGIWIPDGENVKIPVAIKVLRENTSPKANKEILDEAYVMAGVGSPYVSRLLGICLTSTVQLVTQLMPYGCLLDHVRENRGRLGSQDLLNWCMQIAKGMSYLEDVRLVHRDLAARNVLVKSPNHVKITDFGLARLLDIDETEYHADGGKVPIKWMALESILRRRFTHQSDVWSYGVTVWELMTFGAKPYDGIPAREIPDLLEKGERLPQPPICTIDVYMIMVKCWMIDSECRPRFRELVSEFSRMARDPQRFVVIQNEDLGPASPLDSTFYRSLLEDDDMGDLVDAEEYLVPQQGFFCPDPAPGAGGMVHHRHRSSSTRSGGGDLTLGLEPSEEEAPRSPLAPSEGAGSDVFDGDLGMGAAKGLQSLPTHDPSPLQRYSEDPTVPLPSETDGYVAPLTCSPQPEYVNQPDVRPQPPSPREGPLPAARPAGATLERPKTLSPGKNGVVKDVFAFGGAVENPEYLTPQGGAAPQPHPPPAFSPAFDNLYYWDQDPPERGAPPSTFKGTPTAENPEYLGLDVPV

[3] = reduced viability of SK-BR-3 breast cancer cells – cell-based, 24 h, human, pilot screen (AID 572;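 active = viability at or below 10% of carrier control in both of two separate runs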;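 note: compound exposure lasted between 18 and 24 h rather than exactly 24 h; 100% = carrier-treated control wells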); conditions: SK-BR-3 viability, CellTiter-Glo luminescence, at 10 µM, stronger effect = lower value
[4] = HUVEC growth inhibition – cell-based, human, primary screen (AID 575;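 active = viability at or below 30% in both replicate assays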;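 note: 100% = median of untreated cell wells with 0.1% DMSO on each plate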); conditions: HUVEC proliferation, CellTiter-Glo luminescence, 72 h; at 10 µM; stronger effect = lower value
How it was run: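 Timing: 72 h treatment at 37 °C; material: HUVEC primary cells; technique: CellTiter-Glo luminescence measuring cellular ATP; controls: vehicle and MePR control wells; measure: percent of median DMSO-control luminescence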

[5] = H69AR cell proliferation blockers – human, duplicate replicates, primary screen (AID 580;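 active = viability at or under a set limit in both replicates, limit being median viability minus 3 SD, cut at about 48% in these data, passing the limit was not always enough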;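 note: 100% = mean luminescence of untreated wells and 0% = no signal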); conditions: H69AR lung tumor cells viability, ATP luminescence, 72 h; at 10 µM; stronger effect = lower value
[6] = MRP1 drug-resistance reversers in H69AR cells – cell-based, doxorubicin co-treatment, pilot screen (AID 601); conditions: CellTiter-Glo, 72 h, at 10 µM; for differential viability (reversal): stronger effect = higher value
[7] = yeast transport mutant growth inhibition pilot in 384-well plates, post-Golgi transport modulator project (AID 636; in the data active = inhibition above about 31%); conditions: absorbance 615 nm, about 18 h, stronger effect = higher value
[8] = growth suppression of yeast trafficking mutant, preliminary HTS, modulators of trafficking downstream of Golgi apparatus project, 1536-format plate, OD 615 nm (AID 637; in the data active = inhibition above about 30%); conditions: yeast transport mutant growth, absorbance 615 nm, 18 h; stronger effect = higher value
[9] = H69AR cells + 2 uM doxorubicin, measured here: viability with 2 uM doxorubicin, stronger effect = lower value
[10] = H69AR cells, compound alone cytotoxicity

SMILES	viability [1] [%]	Her2 level [2]	viability [3]	viability [4]	viability [5]	differential viability (reversal) ([6]; H69AR cells + 2 uM doxorubicin)	viability [6, 9] [%]	viability [6, 10] [%]	inhibition [7]	inhibition [8]
Cc1ccc(-n2ncc3c(Nc4c(C)n(C)n(-c5ccccc5)c4=O)ncnc32)c(C)c1	99	94.5% (inactive)	99% (inactive)	96.2% (inactive)	92.3% (inactive)	9.15% (inactive)	83.2	92.3	-4.8% (inactive)	1.45% (inactive)
CCOCCCNc1ncnc2c1[nH]c1ccccc12	99	96.5% (inactive)	99% (inactive)	89.5% (inactive)	90.3% (inactive)	-13.3% (inactive)	104	90.3	-2.63% (inactive)	1.31% (inactive)
O=C1N(c2ccccc2)C2CS(=O)(=O)CC2N1c1ccc(Br)cc1 (stereo not given)	102	88.5% (inactive)	102% (inactive)	97.7% (inactive)	101% (inactive)	17.5% (inactive)	83.2	101	-6.4% (inactive)	-0.95% (inactive)
O=c1[nH]c(CN2CCN(Cc3ccccc3)CC2)nc2sc3c(c12)CCC3	96	87.5% (inactive)	96% (inactive)	98.9% (inactive)	87.9% (inactive)	0.67% (inactive)	87.3	87.9	-4.86% (inactive)	2.06% (inactive)
CCOc1ccc(Nc2nc(Cc3nnc(SCC(N)=O)o3)cs2)cc1	106	88% (inactive)	106% (inactive)	89.8% (inactive)	93.6% (inactive)	13.2% (inactive)	80.4	93.6	-6.1% (inactive)	-2.7% (inactive)
Cc1cc2oc(=O)cc(CN3CCN(Cc4ccc5c(c4)OCO5)CC3)c2cc1C	96.5	91.5% (inactive)	96.5% (inactive)	84.3% (inactive)	80.6% (inactive)	0.615% (inactive)	80	80.6	-5.73% (inactive)	-1.29% (inactive)
CCOC(=O)c1c(C)[nH]c(C(=O)COC(=O)C2CC2C)c1C (stereo not given)	117	116% (inactive)	117% (inactive)	99.4% (inactive)	102% (inactive)	15.7% (inactive)	85.8	102	-4.93% (inactive)	0.48% (inactive)
O=C(CN1C(=O)CC(c2ccco2)Sc2ccccc21)Nc1ccccc1F (stereo not given)	82.5	82% (inactive)	82.5% (inactive)	72.2% (inactive)	84.3% (inactive)	3.75% (inactive)	80.6	84.3	0% (inactive)	-0.83% (inactive)
CC(C)(Oc1ccc(Cl)cc1)C(=O)NC1CCSC1=O (stereo not given)	101	104% (inactive)	101% (inactive)	90.3% (inactive)	114% (inactive)	19.5% (inactive)	94.6	114	0.27% (inactive)	-9.52% (inactive)
Cc1nc(CNS(=O)(=O)c2ccc3c(c2)OCCO3)cs1	96	142% (inactive)	96% (inactive)	105% (inactive)	96.6% (inactive)	-0.265% (inactive)	96.9	96.6	2.24% (inactive)	9.51% (inactive)
COc1ccc(Oc2c(C)oc3cc(OC(=O)N4CCOCC4)ccc3c2=O)cc1	91	99% (inactive)	91% (inactive)	105% (inactive)	101% (inactive)	-0.51% (inactive)	101	101	-5.6% (inactive)	-5.08% (inactive)
O=c1[nH]c(SCc2cc(=O)n3ccccc3n2)nc2c1CCC2	101	83.5% (inactive)	101% (inactive)	74.7% (inactive)	85.2% (inactive)	1.62% (inactive)	83.6	85.2	-2.76% (inactive)	-2.22% (inactive)
Nc1scc(-c2ccncc2)c1Cl	90.5	77.5% (inactive)	90.5% (inactive)	83.5% (inactive)	96.2% (inactive)	8.54% (inactive)	87.7	96.2	-5.07% (inactive)	-3.49% (inactive)
O=C(COC(=O)C12CC3CC(CC(O)(C3)C1)C2)N1CCN(S(=O)(=O)c2ccc(Cl)cc2)CC1	87.5	85.5% (inactive)	87.5% (inactive)	107% (inactive)	83.6% (inactive)	-7.7% (inactive)	91.3	83.6	-3.33% (inactive)	-4.17% (inactive)
CC(=O)c1cccc(NC(=O)N2C3CCC2CC(O)(c2cccnc2)C3)c1 (stereo not given)	102	98.5% (inactive)	102% (inactive)	100% (inactive)	106% (inactive)	9.59% (inactive)	96.7	106	0.41% (inactive)	-5.83% (inactive)
